Experiment [1] has as its target T1, Alcohol dehydrogenase (Equus caballus, UniProt P00327+P00328). Kind of experiment: Dissociation constant from Alcohol dehydrogenase. In kind it is protein assay.
Experiment [2] deals with T1, Alcohol dehydrogenase. Kind of experiment: In vitro inhibitory activity against horse liver Alcohol dehydrogenase (ADH).
The target of experiment [3] is Glutamate dehydrogenase 1, mitochondrial (Bos taurus, UniProt P00366). The experiment can be described thus: In vitro inhibitory activity against bovine liver glutamate dehydrogenase (GDH).
Experiment [4] concerns the target L-lactate dehydrogenase B chain (Sus scrofa, UniProt P00336). Kind of experiment: In vitro inhibitory activity against pig heart lactate dehydrogenase (LDH). An outline of the steps: (§1)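 Pig heart enzymes (cytoplasmic MDH or LDH, from ammonium sulfate suspension) assayed in 0.05 M Tris HCl pH 9.0, with NAD as substrate; rates from NADH appearance by A340 (ε 6.22 mM⁻¹cm⁻¹) or fluorescence calibrated against NADH standards. Run at least in duplicate; kinetic constants from Lineweaver-Burk plots by linear regression.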

Experiment [5] concerns the target T2, Malate dehydrogenase, cytoplasmic (Sus scrofa, UniProt P11708).
T2 sequence (P11708 whole entry): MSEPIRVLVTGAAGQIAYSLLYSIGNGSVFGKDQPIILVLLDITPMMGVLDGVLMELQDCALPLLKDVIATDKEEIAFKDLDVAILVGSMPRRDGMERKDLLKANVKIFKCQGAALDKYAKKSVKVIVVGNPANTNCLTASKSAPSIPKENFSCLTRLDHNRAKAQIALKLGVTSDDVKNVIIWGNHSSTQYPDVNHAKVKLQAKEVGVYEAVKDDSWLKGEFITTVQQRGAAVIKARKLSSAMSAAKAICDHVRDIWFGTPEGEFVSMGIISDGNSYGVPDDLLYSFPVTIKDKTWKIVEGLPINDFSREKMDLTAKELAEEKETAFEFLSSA
Kind of experiment: In vitro inhibitory activity against pig heart cytoplasmic malate dehydrogenase (MDH). An outline of the steps: as §1

Experiment [6] addresses T1, Alcohol dehydrogenase. The experiment can be described thus: In vitro inhibitory activity against horse liver Alcohol dehydrogenase.

Chain of Glutamate dehydrogenase 1, mitochondrial (P00366 whole entry): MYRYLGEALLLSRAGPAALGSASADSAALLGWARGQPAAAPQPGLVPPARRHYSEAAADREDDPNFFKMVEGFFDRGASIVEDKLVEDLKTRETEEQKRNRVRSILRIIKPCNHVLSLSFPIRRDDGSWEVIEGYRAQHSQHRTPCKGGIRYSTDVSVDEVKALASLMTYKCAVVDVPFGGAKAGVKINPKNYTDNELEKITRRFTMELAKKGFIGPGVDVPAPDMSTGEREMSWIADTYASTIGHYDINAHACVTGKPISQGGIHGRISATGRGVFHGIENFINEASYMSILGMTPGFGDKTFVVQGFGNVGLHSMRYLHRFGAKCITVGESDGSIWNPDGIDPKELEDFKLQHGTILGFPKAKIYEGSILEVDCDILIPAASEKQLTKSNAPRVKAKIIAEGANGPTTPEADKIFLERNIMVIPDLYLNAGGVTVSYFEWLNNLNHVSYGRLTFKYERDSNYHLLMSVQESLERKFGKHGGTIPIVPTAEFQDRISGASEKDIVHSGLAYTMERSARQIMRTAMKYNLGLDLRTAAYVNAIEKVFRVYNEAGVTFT
Chain of L-lactate dehydrogenase B chain (P00336 whole entry): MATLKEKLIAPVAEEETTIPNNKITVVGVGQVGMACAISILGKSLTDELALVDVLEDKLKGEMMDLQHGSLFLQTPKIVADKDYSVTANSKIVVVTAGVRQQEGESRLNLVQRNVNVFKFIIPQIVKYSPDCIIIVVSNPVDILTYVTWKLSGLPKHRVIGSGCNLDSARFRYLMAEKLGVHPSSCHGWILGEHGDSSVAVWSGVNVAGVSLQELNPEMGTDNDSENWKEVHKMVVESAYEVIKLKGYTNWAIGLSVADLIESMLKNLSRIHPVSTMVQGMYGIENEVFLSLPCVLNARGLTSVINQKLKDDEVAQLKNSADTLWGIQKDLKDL

The Kd is the constant that tells how readily two partners part at equilibrium. The low end stands for a tighter complex, the high end for a looser complex. Broadly, the Ki is the dissociation constant of the complex between target and ligand, obtained from inhibition or displacement. Read a low Ki as higher affinity. Molecule `NC(=O)c1csc([C@H]2O[C@@H](COP(=O)(O)OP(=O)(O)OC[C@H]3O[C@@H](n4cnc5c(N)ncnc54)[C@H](O)[C@@H]3O)[C@H](O)[C@@H]2O)n1` yielded a Kd in experiment [1] of 27 µM. Moreover, the Ki is 26.5 µM in experiment [2], 4.5 µM in experiment [3], 25.2 µM in experiment [4] and 36.3 µM in experiment [5].

In the case of `NC(=O)c1csc([C@@H]2O[C@H](COP(=O)(O)O)[C@@H](O)[C@H]2O)n1`, the Ki worked out at 105 µM in experiment [6] and 65.2 µM in experiment [3].

On to `NC(=O)c1ccc[n+]([C@@H]2O[C@H](COP(=O)([O-])O)[C@@H](O)[C@H]2O)c1` [BETANMN], for which the Ki in experiment [6] and in experiment [3] was above 10000 µM throughout.

As for `NC(=O)c1csc([C@@H]2O[C@H](CO)[C@@H](O)[C@H]2O)n1` [TIAZOFURIN], the Ki in experiment [6] and in experiment [3] was above 10000 µM in each case.

The values above are taken from ChEMBL document CHEMBL1124735, “Dehydrogenase binding by tiazofurin anabolites” (J Med Chem, 1990).
